Our source for the inhibition values is ChEMBL document CHEMBL3085669, “Design, synthesis and structure-activity relationship of novel Relacin analogs as inhibitors of Rel proteins” (Eur J Med Chem, 2013).

The test system of assay [1] is Escherichia coli. Kind of assay: Inhibition of Escherichia coli relA assessed as inhibition of (p)ppGpp synthesis at 1 mM by autoradiography in presence of [alpha32]GTP. The procedure, abridged: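 Purified E. coli RelA assayed in vitro with inhibitor at 1 mM.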
The next assay concerns Deinococcus radiodurans. The assay is described as follows: Inhibition of Deinococcus radiodurans rel/spo assessed as inhibition of (p)ppGpp synthesis by autoradiography in presence of [alpha32]GTP. The essentials: (§1)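 Cell-free assay on purified Rel enzymes (Rel/Spo from D. radiodurans, RelA from E. coli), with inhibitor tested across varying concentrations.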
The test system of assay [2] is Escherichia coli. The assay is described as follows: Inhibition of Escherichia coli relA assessed as inhibition of (p)ppGpp synthesis by autoradiography in presence of [alpha32]GTP. The procedure, abridged:
as §1

A further assay relates to Bacillus subtilis. The assay is described as follows: Inhibition of Bacillus subtilis relA assessed as reduction in (p)ppGpp level at 2 mM incubated for 15 mins prior to SHX addition measured after 5 to 10 mins by autoradiography. The essentials: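 B. subtilis cells grown with inhibitor at 2 mM. Stringent response then induced by adding serine hydroxamate, and intracellular (p)ppGpp measured afterwards.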

Each structure is given as a SMILES string. Calls of active or inactive are those of the source. The rule behind the calls is not given here.

As to `CC(C)C(=O)Nc1nc2c(ncn2[C@H]2C[C@H](OC(=O)NCC(=O)O)[C@@H](COC(=O)N[C@@H](CCC(=O)O)C(=O)O)O2)c(=O)[nH]1`, the inhibition with Escherichia coli [1] stood at 52.1%.
Turning to `CC(C)C(=O)Nc1nc2c(ncn2[C@H]2C[C@H](OC(=O)NCCCCCC(=O)O)[C@@H](COC(=O)NCCCCCC(=O)O)O2)c(=O)[nH]1`, the inhibition in the assay on Escherichia coli [1] came out at 25.6%.
Turning to `CC(C)C(=O)Nc1nc2c(ncn2[C@H]2C[C@H](OC(=O)NC(CCC(=O)O)C(=O)NC(CCC(=O)O)C(=O)O)[C@@H](COC(=O)NC(CCC(=O)O)C(=O)NC(CCC(=O)O)C(=O)O)O2)c(=O)[nH]1` (stereo partly drawn), the results for the inhibition entry in the assay on Deinococcus radiodurans, in the assay with Escherichia coli [2] and in the assay on Escherichia coli [1] were “Dose-dependent effect”, “Dose-dependent effect” and 80.4%, respectively. Moreover, the inhibition entry in the assay with Bacillus subtilis was “Active”.
Turning to `CC(C)C(=O)Nc1nc2c(ncn2[C@H]2C[C@H](OC(=O)N(CCCN(C)C)CCCN(C)C)[C@@H](COC(=O)N(CCCN(C)C)CCCN(C)C)O2)c(=O)[nH]1`, the inhibition in the assay with Escherichia coli [1] came out at 12%.
For `CC(C)C(=O)Nc1nc2c(ncn2[C@H]2C[C@H](OC(=O)NCC(=O)O)[C@@H](COC(=O)NCC(=O)O)O2)c(=O)[nH]1`, the inhibition entry with Bacillus subtilis is “Active”. Besides, the inhibition in the assay on Escherichia coli [1] worked out at 51.1%.
Take `CC(C)C(=O)Nc1nc2c(ncn2[C@H]2C[C@H](OC(=O)NCC(=O)NCC(=O)O)[C@@H](COC(=O)NCC(=O)NCC(=O)O)O2)c(=O)[nH]1`: the inhibition in the assay with Escherichia coli [1] turned out to be 66.3%.
In the case of `CC(C)C(=O)Nc1nc2c(ncn2[C@H]2C[C@H](OC(=O)N[C@@H](CCC(=O)O)C(=O)O)[C@@H](COC(=O)NCC(=O)O)O2)c(=O)[nH]1`, in the assay with Escherichia coli [1], the inhibition came out at 50.4%.
On to `CC(C)C(=O)Nc1nc2c(ncn2[C@H]2C[C@H](OC(=O)NC(CCC(=O)O)C(=O)O)[C@@H](COC(=O)N[C@@H](CCC(=O)O)C(=O)O)O2)c(=O)[nH]1` (stereo partly drawn), for which the inhibition with Escherichia coli [1] turned out to be 50.6%.
Still for that read-out and setting: the figure for `CC(C)C(=O)Nc1nc2c(ncn2[C@H]2C[C@H](OC(=O)NCCN(C)C)[C@@H](COC(=O)NCCN(C)C)O2)c(=O)[nH]1` is 31.2%.
